Test results: ChEMBL document CHEMBL4177600, “Identification of novel PI3K inhibitors through a scaffold hopping strategy” (Bioorg Med Chem Lett, 2017)

Columns and labels:
[1] = molecular target: Casein kinase I isoform alpha (Homo sapiens) (UniProt P48729); assay: Inhibition of recombinant human N-terminal GST/HIS6-tagged CK1alpha (M1 to F365 residues) expressed in Sf9 insect cells at 1 uM using casein as substrate by fliter binding assay relative to control
Method in brief: (§1)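 Kinase panel of 24 enzymes, each tested at 1 µM; percent inhibition reported as the average of two independent data points.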

[2] = molecular target: T1, Inhibitor of nuclear factor kappa-B kinase subunit beta (Homo sapiens) (UniProt O14920); assay: Inhibition of recombinant human N-terminal GST/His6-tagged IKKbeta (M1 to S756 residues) expressed in baculovirus infected Sf9 cells at 1 uM using IKBa derived peptide as substrate by filter binding method relative to control; method in brief: as §1
T1 sequence (whole entry): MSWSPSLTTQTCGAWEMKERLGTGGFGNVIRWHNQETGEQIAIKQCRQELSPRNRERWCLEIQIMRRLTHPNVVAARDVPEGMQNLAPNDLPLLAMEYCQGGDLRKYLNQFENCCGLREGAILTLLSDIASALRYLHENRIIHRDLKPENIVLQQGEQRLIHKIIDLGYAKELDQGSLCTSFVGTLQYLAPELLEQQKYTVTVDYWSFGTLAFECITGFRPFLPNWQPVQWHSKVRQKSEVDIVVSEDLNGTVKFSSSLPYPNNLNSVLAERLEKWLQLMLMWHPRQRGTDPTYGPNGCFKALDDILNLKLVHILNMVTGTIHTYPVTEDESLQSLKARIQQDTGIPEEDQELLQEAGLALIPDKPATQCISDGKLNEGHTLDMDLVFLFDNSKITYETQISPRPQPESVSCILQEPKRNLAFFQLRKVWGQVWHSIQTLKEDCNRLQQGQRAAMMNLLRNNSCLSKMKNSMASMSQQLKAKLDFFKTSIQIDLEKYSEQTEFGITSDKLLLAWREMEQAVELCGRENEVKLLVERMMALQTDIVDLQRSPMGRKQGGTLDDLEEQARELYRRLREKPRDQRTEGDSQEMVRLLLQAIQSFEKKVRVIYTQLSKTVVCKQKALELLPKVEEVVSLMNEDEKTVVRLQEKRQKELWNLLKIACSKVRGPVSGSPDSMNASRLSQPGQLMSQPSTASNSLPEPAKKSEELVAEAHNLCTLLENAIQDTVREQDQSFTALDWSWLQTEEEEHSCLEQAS

[3] = Stability in human liver microsomes assessed as parent compound remaining at 0.5 uM after 30 mins by LC-MS/MS analysis; assay type: ADME, microsome; conditions: read-out: Stability
Method in brief: (§2)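 Single time-point stability assay: 0.5 µM compound, 0.5 mg/ml human or mouse liver microsomes in 0.1 M potassium phosphate pH 7.4, with NADPH-regenerating system, 30 min at 37 °C with shaking. Reaction quenched with acetonitrile/0.1% formic acid and centrifuged; supernatant analysed by LC-MS/MS. Reported as percent remaining; duplicates.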

[4] = Stability in mouse liver microsomes assessed as parent compound remaining at 0.5 uM after 30 mins by LC-MS/MS analysis; assay type: ADME, microsome; conditions: read-out: Stability; method in brief: as §2
[5] = molecular target: Epidermal growth factor receptor (Homo sapiens) (UniProt P00533); assay: Inhibition of recombinant human N-terminal GST/His6-tagged EGFR (H672 to A1210 residues) expressed in Sf9 insect cells at 1 uM using TRK-C-derived peptide as substrate by filter binding method relative to control; method in brief: as §1
[6] = molecular target: T2, Serine/threonine-protein kinase Chk1 (Homo sapiens) (UniProt O14757); assay: Inhibition of recombinant human N-terminal GST/HIS6-tagged CHK1 (M1 to T476 residues) expressed in baculovirus infected Sf9 insect cells at 1 uM using S6 peptide as substrate by fliter binding assay relative to control; method in brief: as §1
T2 sequence (whole entry): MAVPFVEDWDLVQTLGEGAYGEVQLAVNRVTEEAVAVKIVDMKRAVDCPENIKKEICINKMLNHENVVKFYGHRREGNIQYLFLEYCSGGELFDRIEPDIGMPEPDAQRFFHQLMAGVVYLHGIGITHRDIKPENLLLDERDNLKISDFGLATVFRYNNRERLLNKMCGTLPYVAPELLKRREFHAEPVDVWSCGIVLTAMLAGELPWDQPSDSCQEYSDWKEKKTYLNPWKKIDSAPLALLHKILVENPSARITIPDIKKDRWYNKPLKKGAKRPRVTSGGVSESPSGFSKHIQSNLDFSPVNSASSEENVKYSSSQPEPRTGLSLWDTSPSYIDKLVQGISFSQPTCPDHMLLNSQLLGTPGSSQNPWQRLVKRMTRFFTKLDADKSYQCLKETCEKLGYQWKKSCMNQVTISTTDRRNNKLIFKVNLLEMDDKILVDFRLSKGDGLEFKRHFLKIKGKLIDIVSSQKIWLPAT

[7] = molecular target: RAC-beta serine/threonine-protein kinase (Homo sapiens) (UniProt P31751); assay: Inhibition of human AKT2 at 1 uM by filter binding assay relative to control; method in brief: as §1
[8] = molecular target: Ribosomal protein S6 kinase alpha-1 (Homo sapiens) (UniProt Q15418); assay: Inhibition of RPS6KA1 (unknown origin) at 1 uM relative to control; method in brief: as §1
[9] = molecular target: Tyrosine-protein kinase JAK2 (Homo sapiens) (UniProt O60674); assay: Inhibition of recombinant human N-terminal GST/His6-tagged JAK2 (P717 to G1132 residues) expressed in Sf9 insect cells at 1 uM using TRK-C-derived peptide as substrate by filter binding method relative to control; method in brief: as §1
[10] = molecular target: Vascular endothelial growth factor receptor 2 (Homo sapiens) (UniProt P35968); assay: Inhibition of recombinant human N-terminal GST-tagged VEGFR2 (D807 to V1356 residues) expressed in Sf9 insect cells at 1 uM using Poly(Glu:Tyr)4:1 as substrate by filter binding method relative to control; method in brief: as §1
[11] = molecular target: Dual specificity tyrosine-phosphorylation-regulated kinase 1A (Homo sapiens) (UniProt Q13627); assay: Inhibition of DYRK1A (unknown origin) at 1 uM relative to control; method in brief: as §1
[12] = molecular target: CDK8/Cyclin C (Homo sapiens) (UniProt P49336+P24863); assay: Inhibition of recombinant human N-terminal GST/HIS6-tagged CDK8 (M1 to Y463 residues)/human N-terminal His6-tagged Cyclin C (M1 to S283 residues) expressed in Sf9 insect cells at 1 uM using RBER-IRStide as substrate by fliter binding assay relative to control; method in brief: as §1
[13] = molecular target: PI3-kinase p110-alpha/p85-alpha (Homo sapiens, UniProt P42336); assay: Inhibition of full-length human P110alpha (1 to 1068 residues)/N-terminal GST-fused p85alpha (1 to 724 residues) expressed in baculovirus expression system by ADP Hunter assay; conditions: read-out: Ki(app)
[14] = molecular target: Phosphatidylinositol 4,5-bisphosphate 3-kinase catalytic subunit gamma isoform (Homo sapiens, UniProt P48736); assay: Inhibition of recombinant full-length human N-terminal His6-tagged p110gamma expressed in baculovirus infected Sf21 insect cells using PIP2 as substrate by HTRF assay; conditions: read-out: Ki(app)
[15] = molecular target: Fibroblast growth factor receptor 1 (Homo sapiens) (UniProt P11362); assay: Inhibition of recombinant human N-terminal GST/His6-tagged FGFR1 (G400 to R820 residues) expressed in Sf9 insect cells at 1 uM using poly(Glu,Tyr)4:1 as substrate by filter binding method relative to control; method in brief: as §1
Fibroblast growth factor receptor 1 (Homo sapiens), sequence (P11362 22-822 limits assumed): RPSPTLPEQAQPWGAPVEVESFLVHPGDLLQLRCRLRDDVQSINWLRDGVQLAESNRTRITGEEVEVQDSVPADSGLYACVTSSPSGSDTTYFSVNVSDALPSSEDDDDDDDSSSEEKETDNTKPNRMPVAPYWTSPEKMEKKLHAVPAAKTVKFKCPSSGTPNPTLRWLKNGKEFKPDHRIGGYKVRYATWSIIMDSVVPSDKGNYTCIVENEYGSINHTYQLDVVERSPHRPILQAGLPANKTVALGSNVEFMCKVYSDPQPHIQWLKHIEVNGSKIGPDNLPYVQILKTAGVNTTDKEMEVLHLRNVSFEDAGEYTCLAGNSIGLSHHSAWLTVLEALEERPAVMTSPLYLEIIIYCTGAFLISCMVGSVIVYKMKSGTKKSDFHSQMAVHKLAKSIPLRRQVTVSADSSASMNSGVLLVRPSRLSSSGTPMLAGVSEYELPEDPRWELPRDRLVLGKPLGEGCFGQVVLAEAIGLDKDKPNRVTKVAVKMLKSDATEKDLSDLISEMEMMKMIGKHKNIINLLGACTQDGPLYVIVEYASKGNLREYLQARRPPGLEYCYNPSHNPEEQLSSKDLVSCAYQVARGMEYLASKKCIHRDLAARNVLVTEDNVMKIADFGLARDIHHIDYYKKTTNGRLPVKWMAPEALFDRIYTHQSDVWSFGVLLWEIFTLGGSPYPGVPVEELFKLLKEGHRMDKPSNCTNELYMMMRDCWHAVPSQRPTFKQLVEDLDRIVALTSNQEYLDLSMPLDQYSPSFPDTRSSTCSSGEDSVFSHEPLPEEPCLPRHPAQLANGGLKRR

Vascular endothelial growth factor receptor 2 (Homo sapiens), sequence (P35968 whole entry, the tested form may be a part): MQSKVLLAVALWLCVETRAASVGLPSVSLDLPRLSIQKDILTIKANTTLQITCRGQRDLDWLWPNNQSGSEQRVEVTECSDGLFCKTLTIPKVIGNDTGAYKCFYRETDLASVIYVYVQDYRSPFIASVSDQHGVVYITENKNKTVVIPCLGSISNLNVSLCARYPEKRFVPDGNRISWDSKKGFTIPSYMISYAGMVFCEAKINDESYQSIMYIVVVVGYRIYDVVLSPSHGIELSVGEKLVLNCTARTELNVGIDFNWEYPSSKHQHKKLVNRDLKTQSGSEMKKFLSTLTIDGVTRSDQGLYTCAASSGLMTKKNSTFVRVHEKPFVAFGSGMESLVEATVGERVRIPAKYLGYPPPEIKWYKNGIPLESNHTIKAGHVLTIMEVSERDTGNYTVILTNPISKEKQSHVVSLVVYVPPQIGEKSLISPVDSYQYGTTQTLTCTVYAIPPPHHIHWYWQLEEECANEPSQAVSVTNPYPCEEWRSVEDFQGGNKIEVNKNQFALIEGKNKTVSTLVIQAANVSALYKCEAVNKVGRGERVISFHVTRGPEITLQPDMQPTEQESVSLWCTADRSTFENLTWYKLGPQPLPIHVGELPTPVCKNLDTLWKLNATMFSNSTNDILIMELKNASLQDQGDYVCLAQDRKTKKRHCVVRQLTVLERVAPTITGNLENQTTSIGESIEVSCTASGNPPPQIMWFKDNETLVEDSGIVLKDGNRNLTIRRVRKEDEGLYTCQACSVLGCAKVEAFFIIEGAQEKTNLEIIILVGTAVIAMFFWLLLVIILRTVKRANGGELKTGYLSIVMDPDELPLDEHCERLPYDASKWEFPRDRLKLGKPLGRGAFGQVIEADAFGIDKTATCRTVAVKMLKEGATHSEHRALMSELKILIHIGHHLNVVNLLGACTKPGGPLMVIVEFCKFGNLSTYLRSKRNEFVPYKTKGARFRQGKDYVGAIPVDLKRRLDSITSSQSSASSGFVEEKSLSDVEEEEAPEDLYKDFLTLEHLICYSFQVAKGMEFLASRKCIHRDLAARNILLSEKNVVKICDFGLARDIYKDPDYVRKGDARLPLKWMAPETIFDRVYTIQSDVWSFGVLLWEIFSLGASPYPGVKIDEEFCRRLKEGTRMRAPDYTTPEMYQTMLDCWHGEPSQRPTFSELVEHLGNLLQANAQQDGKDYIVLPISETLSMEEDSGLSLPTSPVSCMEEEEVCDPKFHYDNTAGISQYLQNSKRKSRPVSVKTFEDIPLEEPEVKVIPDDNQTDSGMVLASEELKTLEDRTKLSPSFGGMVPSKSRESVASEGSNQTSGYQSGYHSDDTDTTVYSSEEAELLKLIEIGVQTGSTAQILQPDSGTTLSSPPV
Epidermal growth factor receptor (Homo sapiens), sequence (P00533 whole entry, the tested form may be a part): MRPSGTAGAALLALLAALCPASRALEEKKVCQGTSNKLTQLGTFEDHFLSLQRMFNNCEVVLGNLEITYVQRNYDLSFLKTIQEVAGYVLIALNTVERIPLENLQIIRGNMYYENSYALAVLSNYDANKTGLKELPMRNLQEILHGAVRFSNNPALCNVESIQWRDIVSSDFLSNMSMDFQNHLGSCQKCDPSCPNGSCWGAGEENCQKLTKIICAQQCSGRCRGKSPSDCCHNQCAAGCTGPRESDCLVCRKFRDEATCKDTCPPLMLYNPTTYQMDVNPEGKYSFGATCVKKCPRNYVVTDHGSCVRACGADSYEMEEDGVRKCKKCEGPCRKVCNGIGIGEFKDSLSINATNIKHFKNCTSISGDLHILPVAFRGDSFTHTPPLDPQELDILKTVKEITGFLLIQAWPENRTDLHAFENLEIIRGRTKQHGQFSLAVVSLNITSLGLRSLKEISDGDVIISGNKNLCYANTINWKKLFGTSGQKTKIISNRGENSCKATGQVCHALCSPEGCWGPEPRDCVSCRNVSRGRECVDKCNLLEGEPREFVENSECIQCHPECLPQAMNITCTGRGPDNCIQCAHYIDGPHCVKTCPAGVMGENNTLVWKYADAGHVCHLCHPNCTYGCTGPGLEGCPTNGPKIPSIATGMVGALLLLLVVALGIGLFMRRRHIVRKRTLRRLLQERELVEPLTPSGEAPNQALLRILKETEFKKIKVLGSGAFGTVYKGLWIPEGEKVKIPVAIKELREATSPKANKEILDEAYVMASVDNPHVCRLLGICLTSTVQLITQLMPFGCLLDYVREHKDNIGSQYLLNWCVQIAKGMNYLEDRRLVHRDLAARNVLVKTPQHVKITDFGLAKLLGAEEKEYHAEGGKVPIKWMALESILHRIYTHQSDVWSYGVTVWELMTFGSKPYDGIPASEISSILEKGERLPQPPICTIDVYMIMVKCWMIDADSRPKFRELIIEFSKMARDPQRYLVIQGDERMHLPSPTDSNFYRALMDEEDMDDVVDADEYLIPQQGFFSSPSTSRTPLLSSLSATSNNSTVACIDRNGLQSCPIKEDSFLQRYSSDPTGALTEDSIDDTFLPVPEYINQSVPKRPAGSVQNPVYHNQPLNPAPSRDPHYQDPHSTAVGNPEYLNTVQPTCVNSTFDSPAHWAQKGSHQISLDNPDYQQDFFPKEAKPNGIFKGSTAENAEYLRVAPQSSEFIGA
RAC-beta serine/threonine-protein kinase (Homo sapiens), sequence (P31751 whole entry): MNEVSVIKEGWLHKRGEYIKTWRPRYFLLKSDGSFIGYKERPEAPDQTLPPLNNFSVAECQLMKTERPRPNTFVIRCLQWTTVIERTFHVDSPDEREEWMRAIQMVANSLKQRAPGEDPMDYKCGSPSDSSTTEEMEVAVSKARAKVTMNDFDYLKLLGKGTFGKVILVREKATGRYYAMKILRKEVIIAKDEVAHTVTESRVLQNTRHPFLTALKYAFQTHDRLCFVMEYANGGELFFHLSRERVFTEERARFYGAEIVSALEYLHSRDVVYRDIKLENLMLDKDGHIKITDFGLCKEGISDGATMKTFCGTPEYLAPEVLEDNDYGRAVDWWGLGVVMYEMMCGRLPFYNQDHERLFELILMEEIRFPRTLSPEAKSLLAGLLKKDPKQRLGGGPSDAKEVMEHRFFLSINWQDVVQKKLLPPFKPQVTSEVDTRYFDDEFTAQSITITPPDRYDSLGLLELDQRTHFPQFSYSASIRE
Ribosomal protein S6 kinase alpha-1 (Homo sapiens), sequence (Q15418 whole entry, the tested form may be a part): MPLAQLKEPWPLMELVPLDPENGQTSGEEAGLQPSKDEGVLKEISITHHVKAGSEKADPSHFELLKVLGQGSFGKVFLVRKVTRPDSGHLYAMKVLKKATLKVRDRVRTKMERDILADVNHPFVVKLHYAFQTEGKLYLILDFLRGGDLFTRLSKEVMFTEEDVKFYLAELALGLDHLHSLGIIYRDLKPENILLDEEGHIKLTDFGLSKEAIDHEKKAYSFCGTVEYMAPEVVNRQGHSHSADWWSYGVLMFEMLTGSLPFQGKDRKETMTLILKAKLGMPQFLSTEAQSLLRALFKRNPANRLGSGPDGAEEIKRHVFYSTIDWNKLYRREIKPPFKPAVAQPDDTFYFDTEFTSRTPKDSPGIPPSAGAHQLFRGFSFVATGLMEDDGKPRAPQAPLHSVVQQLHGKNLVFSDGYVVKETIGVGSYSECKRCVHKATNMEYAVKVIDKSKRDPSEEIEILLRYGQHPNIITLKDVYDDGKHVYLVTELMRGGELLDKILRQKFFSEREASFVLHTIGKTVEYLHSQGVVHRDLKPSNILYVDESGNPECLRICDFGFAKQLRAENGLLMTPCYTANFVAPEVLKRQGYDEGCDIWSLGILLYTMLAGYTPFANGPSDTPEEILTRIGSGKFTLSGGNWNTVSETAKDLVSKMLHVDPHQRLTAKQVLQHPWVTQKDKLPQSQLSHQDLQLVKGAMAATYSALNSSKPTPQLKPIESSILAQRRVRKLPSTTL
Casein kinase I isoform alpha (Homo sapiens), sequence (P48729 2-337 limits assumed): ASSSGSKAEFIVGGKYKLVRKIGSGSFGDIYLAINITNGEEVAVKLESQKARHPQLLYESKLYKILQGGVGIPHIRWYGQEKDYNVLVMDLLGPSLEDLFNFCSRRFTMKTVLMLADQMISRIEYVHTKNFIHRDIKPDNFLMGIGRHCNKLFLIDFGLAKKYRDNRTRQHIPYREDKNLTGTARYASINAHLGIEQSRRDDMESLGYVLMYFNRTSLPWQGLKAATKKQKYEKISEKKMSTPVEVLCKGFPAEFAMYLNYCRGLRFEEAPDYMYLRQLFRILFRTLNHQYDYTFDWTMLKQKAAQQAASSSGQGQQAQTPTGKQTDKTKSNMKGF

Row | inhibition [1] [%] | inhibition [2] [%] | remaining at 0.5 h, 0.5 µM [3] [%] | remaining at 0.5 h, 0.5 µM [4] [%] | inhibition [5] [%] | inhibition [6] [%] | inhibition [7] [%] | inhibition [8] [%] | inhibition [9] [%] | inhibition [10] [%] | inhibition [11] [%] | inhibition [12] [%] | Ki [13] [nM] | Ki [14] [nM] | inhibition [15] [%] | SMILES
1 | < 25 | < 25 | 95 | 100 | < 25 | < 25 | < 25 | < 25 | < 25 | < 25 | < 25 | < 25 | 1.52 | 40.6 | < 25 | CS(=O)(=O)N1CCN(Cc2cn3nc(-c4cnc(N)nc4)nc(N4CCOCC4)c3n2)CC1
2 | < 25 | < 25 | 99 | 100 | < 25 | < 25 | < 25 | < 25 | < 25 | < 25 | < 25 | < 25 | 1 |  | < 25 | CS(=O)(=O)N1CCN(Cc2nc3c(N4CCOCC4)nc(-c4cnc(N)nc4)cn3n2)CC1
3 | < 25 | < 25 | 97 | 100 | < 25 | < 25 | < 25 | < 25 | < 25 | < 25 | < 25 | < 25 | 0.99 | 49.1 | < 25 | CS(=O)(=O)N1CCN(Cc2cc3c(N4CCOCC4)nc(-c4cnc(N)nc4)cn3n2)CC1
4 | < 25 | < 25 | 97 | 96 | < 25 | < 25 | < 25 | < 25 | < 25 | < 25 | < 25 | < 25 | 5.5 | 42.4 | < 25 | CS(=O)(=O)N1CCN(Cc2nc3c(N4CCOCC4)nc(-c4cnc(N)nc4)c(Cl)n3n2)CC1
